What was measured:
Canis familiaris [1] = test: Saluretic activity in the dog measured as concentration of Cl - in urinary excretion (2 animals/dose) at (dose 1.56 mg/Kg, perorally); type: functional, Canis lupus familiaris, Urine
Method in brief: (§1)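 Male beagles trained to the procedures, food withdrawn 24 h before, tap water ad libitum. Bladder emptied by catheter, then 20 mL/kg tap water by stomach tube, plus 4 mL/kg orally at each hourly catheterization up to 8 h. The first 2 h of urine served as control. Compound given orally after the second catheterization. Urine from 1–6 h post-dose pooled; Na⁺ and K⁺ by flame photometry, Cl⁻ argentometrically, in mequiv/kg.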

[2] = Solubility of compound in water was determined; type: physicochemical; conditions: buffer
[3] = It is the ratio, measured as saluretic activity in the dog as concentration of Cl- in urinary excretion (dose 0.1 mg/Kg, perorally) to that of (Na+)+(K+); type: functional, Urine
Method in brief: (§2)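 Trained male beagles, fasted 24 h with tap water ad libitum. Bladder emptied by catheter, then 20 mL/kg tap water by stomach tube, with 4 mL/kg water at each hourly catheterization up to 8 h. The first 2 h of urine served as control. Oral dosing came after the second catheterization, and 1–6 h urine was pooled. Na⁺ and K⁺ were measured by flame photometry, Cl⁻ argentometrically, in mequiv/kg.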

[4] = It is the ratio, measured as saluretic activity in the dog as concentration of Cl- in urinary excretion (dose 1.56 mg/Kg, po) to that of (Na+)+(K+); type: functional, Urine; method in brief: as §2
Canis familiaris [5] = test: urinary excretion collected at 1-24 hr time after oral administration in dog (four animals per dose) dosed at 0.39 mg/kg.
[6] = It is the ratio, measured as saluretic activity in the dog as concentration of Na+ in urinary excretion (dose 0.4 mg/Kg, perorally) to that of K; type: functional, Urine; method in brief: as §2
[7] = Dissociation constant, pK1 was determined using sodium salt
[8] = Partion coefficient in octanol/H2O system at pH=7; type: physicochemical
Method in brief: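 Partition between octanol and Britton-Robinson buffer, measured across pH 0–13; value read at pH 7.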

Canis familiaris [9] = test: Diuretic activity in the dog (2 animals/dose) at (dose 0.025 mg/Kg), when administered perorally; type: functional, Canis lupus familiaris, Urine; method in brief: as §2
Canis familiaris [10] = test: Saluretic activity in the dog measured as concentration of Na+ in urinary excretion (2 animals/dose) at (dose 1.56 mg/Kg, perorally); type: functional, Canis lupus familiaris, Urine
Method in brief: (§3)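 Male beagles trained to rest on a table and to accept stomach tube and catheter. Food withdrawn 24 h before, tap water ad libitum. Bladder emptied by catheter, then 20 mL/kg tap water by stomach tube. Catheterized hourly up to 8 h with 4 mL/kg water orally each time; first 2 h urine served as control. Oral dosing after second catheterization. Pooled 1–6 h urine; Na⁺/K⁺ by flame photometry, Cl⁻ argentometrically.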

Canis familiaris [11] = test: Diuretic activity in the dog (2 animals/dose) at (dose 0.1 mg/Kg), when administered perorally; type: functional, Canis lupus familiaris, Urine; method in brief: as §2
Canis familiaris [12] = test: Saluretic activity in the dog measured as concentration of Cl - in urinary excretion (2 animals/dose) at (dose 0.1 mg/Kg, perorally); type: functional, Canis lupus familiaris, Urine; method in brief: as §1
Canis familiaris [13] = test: Diuretic activity in the dog (2 animals/dose) at (dose 1.56 mg/Kg), when administered perorally; type: functional, Canis lupus familiaris, Urine; method in brief: as §2
Rattus norvegicus [14] = organism: Rattus norvegicus; test: Saluretic activity in the rat measured as concentration of K+ in urine; type: functional
Method in brief: (§4)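 Rats deprived of food 24 h, water ad libitum, dosed 50 mg/kg by stomach tube as suspension in 2% starch, no extra water load. Groups of three in diuresis funnels; urine over first 5 h collected. Na⁺ and K⁺ by flame photometry, Cl⁻ argentometrically; expressed as mequiv/kg.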

Canis familiaris [15] = test: Saluretic activity in the dog measured as concentration of Cl - in urinary excretion (2 animals/dose) at (dose 0.4 mg/Kg, perorally); type: functional, Canis lupus familiaris, Urine; method in brief: as §1
Rattus norvegicus [16] = organism: Rattus norvegicus; test: Saluretic activity in the rat measured as concentration of chloride in urine; type: functional; method in brief: as §4
Rattus norvegicus [17] = organism: Rattus norvegicus; test: Diuretic activity in the rats, determined by a modified Lipschitz test; type: functional, Urine
Method in brief: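 Modified Lipschitz test: rats deprived of water 24 h, grouped in threes of similar weight in diuresis funnels. Oral dose of 50 mg/kg, suspended in 2% starch solution, by stomach tube.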

Canis familiaris [18] = test: sodium excretion collected at 1-24 hr time after oral administration in dog (four animals per dose) dosed at 0.05 mg/kg.; type: functional, Canis lupus familiaris
Method in brief: (§5)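 Trained male beagles, four per dose, fasted 24 h with tap water ad libitum. After bladder emptying, given 20 mL/kg tap water by stomach tube, then 4 mL/kg at each hourly catheterization; 2 h control collection, then oral dosing. Urine volume and Na⁺ (flame photometry) reported for 1–6, 7–24 and 1–24 h post-dose periods.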

Canis familiaris [19] = test: Diuretic activity in the dog (2 animals/dose) at (dose 0.4 mg/Kg), when administered perorally; type: functional, Canis lupus familiaris, Urine; method in brief: as §2
Canis familiaris [20] = test: Saluretic activity in the dog measured as concentration of K+ in urinary excretion (2 animals/dose) at (dose 0.4 mg/Kg, perorally); type: functional, Canis lupus familiaris, Urine; method in brief: as §1
Canis familiaris [21] = test: Saluretic activity in the dog measured as concentration of K+ in urinary excretion (2 animals/dose) at (dose 1.56 mg/Kg, perorally); type: functional, Canis lupus familiaris, Urine; method in brief: as §1
Rattus norvegicus [22] = organism: Rattus norvegicus; test: Saluretic activity in the rat measured as concentration of Na+ in urine; type: functional; method in brief: as §4
Canis familiaris [23] = test: Saluretic activity in the dog measured as concentration of K+ in urinary excretion (2 animals/dose) at (dose 0.1 mg/Kg, perorally); type: functional, Canis lupus familiaris, Urine; method in brief: as §1
[24] = It is the ratio, measured as saluretic activity in the dog as concentration of Na+ in urinary excretion (dose 0.1 mg/Kg, perorally) to that of K; type: functional, Urine; method in brief: as §2
[25] = Dissociation constant, pK2 was determined using sodium salt
Canis familiaris [26] = test: Saluretic activity in the dog measured as concentration of Na+ in urinary excretion (2 animals/dose) at (dose 0.1 mg/Kg, perorally); type: functional, Canis lupus familiaris, Urine; method in brief: as §3
[27] = It is the ratio, measured as saluretic activity in the dog as concentration of Cl- in urinary excretion (dose 1.56 mg/Kg, perorally) to that of (Na+)+K+); type: functional, Urine; method in brief: as §2
Canis familiaris [28] = test: sodium excretion collected at 1-6 hr time after oral administration in dog (four animals per dose) at dose 6.25 mg/kg.; type: functional, Canis lupus familiaris; method in brief: as §5
Canis familiaris [29] = test: Urinary excretion collected at 1-6 hr time after oral administration in dog (four animals per dose) at dose 6.25 mg/kg.; type: functional, Canis lupus familiaris, Urine; method in brief: as §5
[30] = It is the ratio, measured as saluretic activity in the dog as concentration of Cl- in urinary excretion (dose 0.4 mg/Kg, perorally) to that of (Na++K+); type: functional, Urine; method in brief: as §2
Canis familiaris [31] = test: sodium excretion collected at 7-24 hr time after oral administration in dog (four animals per dose) at dose 6.25 mg/kg.; type: functional, Canis lupus familiaris; method in brief: as §5
Canis familiaris [32] = test: Saluretic activity in the dog measured as concentration of K+ in urinary excretion (2 animals/dose) at (dose 12.5 mg/Kg, perorally); type: functional, Canis lupus familiaris, Urine; method in brief: as §3
Canis familiaris [33] = test: sodium excretion collected at 1-24 h time after oral administration in dog (four animals per dose) at dose 6.25 mg/kg.; type: functional, Canis lupus familiaris; method in brief: as §5
Canis familiaris [34] = test: Saluretic activity in the dog measured as concentration of Cl - in urinary excretion (2 animals/dose) at (dose 12.5 mg/Kg, perorally); type: functional, Canis lupus familiaris, Urine; method in brief: as §1

Row | SMILES | Saldiuretic activity (Canis familiaris [1]) [m equiv 6hr-1 kg-1] | Solubility [2] [%] | Ratio [3] | Ratio [6] | pKa [7] | Partition coefficient [8] | Saluretic activity (Canis familiaris [10]) [m equiv 6hr-1 kg-1] | Diuretic activity (Canis familiaris [11]) [ml kg-1 6hr-1] | Saldiuretic activity (Canis familiaris [12]) [m equiv 6hr-1 kg-1] | Diuretic activity (Canis familiaris [13]) [ml kg-1 6hr-1] | Saluretic activity (Rattus norvegicus [14]) [m equiv 5hr-1 kg-1] | Saldiuretic activity (Canis familiaris [15]) [m equiv 6hr-1 kg-1] | Saluretic activity (Rattus norvegicus [16]) [m equiv 5hr-1 kg-1] | Diuretic activity (Rattus norvegicus [17]) [mL/kg] | Diuretic activity (Canis familiaris [19]) [ml kg-1 6hr-1] | Saluretic activity (Canis familiaris [20]) [m equiv 6hr-1 kg-1] | Saluretic activity (Rattus norvegicus [22]) [m equiv 5hr-1 kg-1] | Saluretic activity (Canis familiaris [23]) [m equiv 6hr-1 kg-1] | Ratio [24] | pKa [25] | further results
1 | CN(c1ccccc1)c1cc(NCc2ccco2)c(S(=O)(=O)[O-])cc1S(N)(=O)=O.[Na+] | 6.79 | 4 | 1.1 | 4.1 | 1 | 0.28 | 5.74 | 54.3 | 3.99 | 69.4 | 2.4 | 6.34 | 9.4 | 4.6 | 75.3 | 1.28 | 8.2 | 0.72 | 4.3 | 10.5 | Ratio [4]: 1; Urinary excretion (Canis familiaris [5]): 95.7 mL/kg; Diuretic activity (Canis familiaris [9]): 33.3 ml kg-1 6hr-1; Na+ excretion (Canis familiaris [18]): 1.51 mequiv kg-1; Saldiuretic activity (Canis familiaris [21]): 1.17 m equiv 6hr-1 kg-1; Saluretic activity (Canis familiaris [26]): 3.08 m equiv 6hr-1 kg-1
2 | NS(=O)(=O)c1cc(S(=O)(=O)[O-])c(NCc2ccco2)cc1Oc1ccccc1.[Na+] | 5.47 | 20 | 0.8 | 3.5 | 0.5 | 0.12 | 4.89 | 30 | 0.27 | 71.4 | 2.1 | 1.65 | 9.6 | 4.1 | 36.4 | 0.34 | 7 | 0.15 | 1.2 | 10.2 | Ratio [27]: 0.95; Na+ excretion (Canis familiaris [28]): 6.52 mequiv kg-1; Urinary excretion (Canis familiaris [29]): 75.4 mL/kg; Ratio [30]: 1.1; Na+ excretion (Canis familiaris [31]): 1.98 mequiv kg-1; Saldiuretic activity (Canis familiaris [32]): 1.17 m equiv 6hr-1 kg-1; Na+ excretion (Canis familiaris [33]): 8.55 mequiv kg-1; Saluretic activity (Canis familiaris [21]): 1 m equiv 6hr-1 kg-1; Saldiuretic activity (Canis familiaris [34]): 7.13 m equiv 6hr-1 kg-1; Saluretic activity (Canis familiaris [26]): 1.19 m equiv 6hr-1 kg-1

— ChEMBL document CHEMBL1122273, “5-sulfamoylorthanilic acids, a sulfonamide series with salidiuretic activity” (J Med Chem, 1983)
